In brackets after ≈: the same amount, converted by molar mass.
How the values were obtained:
USA300 #757 = assay: MIC, clinical isolate strain 7; format: cell-based; settings: Staphylococcus aureus, USA300, read-out: MIC strain 7
Summary of the method: (§1)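 Broth microdilution per CLSI guidelines. MIC is the lowest concentration preventing visible bacterial growth. MIC is reported in μg/mL, with S. aureus values also converted to μM.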

USA300 #417 = assay: MIC, clinical isolate strain 6; format: cell-based; settings: Staphylococcus aureus, USA300, read-out: MIC strain 6
Summary of the method: as §1

USA300 #1799 = assay: MIC, clinical isolate strain 8; format: cell-based; settings: Staphylococcus aureus, USA300, read-out: MIC strain 8
Summary of the method: as §1

S. aureus ATCC 43300 = assay: MIC, clinical isolate strain 5; format: cell-based; settings: Staphylococcus aureus, ATCC43300, read-out: MIC strain 5
Summary of the method: as §1

S. aureus FtsZ [1] = biological target: T1, S. aureus FtsZ (Staphylococcus aureus, UniProt P0A031); assay: Light scattering assay of FtsZ polymerization; format: biochemical; settings: 30 μM compound, vs 1% DMSO vehicle
T1 sequence (P0A031 1-390): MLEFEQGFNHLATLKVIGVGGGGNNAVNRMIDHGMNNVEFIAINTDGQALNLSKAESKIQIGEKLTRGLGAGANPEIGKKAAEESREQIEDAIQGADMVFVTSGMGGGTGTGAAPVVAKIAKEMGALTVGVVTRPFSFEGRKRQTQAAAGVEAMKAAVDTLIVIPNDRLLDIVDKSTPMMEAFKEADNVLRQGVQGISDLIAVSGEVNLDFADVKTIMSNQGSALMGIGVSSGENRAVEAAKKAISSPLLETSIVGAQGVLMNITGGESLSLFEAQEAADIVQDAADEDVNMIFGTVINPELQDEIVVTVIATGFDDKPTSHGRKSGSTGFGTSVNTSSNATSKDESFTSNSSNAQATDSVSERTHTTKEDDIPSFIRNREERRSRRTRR

B. subtilis 168 [2] = assay: MIC, B. subtilis 168; format: cell-based; settings: Bacillus subtilis, 168, read-out: MIC B. subtilis 168
[3] = Solubility in aqueous medium; format: physicochemical; settings: precipitation in aqueous medium at >80 μM
[4] = test system: G. mellonella larvae infected with MRSA ATCC 43300; assay: Antimicrobial efficacy in G. mellonella model of infection; format: in vivo, Galleria mellonella; settings: 2.5 × 10^6 CFU/larva MRSA ATCC 43300
Summary of the method: (§2)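 G. mellonella model: groups of 10 last-instar larvae weighing 200–300 mg, held at 37 °C. Test compound is dissolved in 50% PEG in saline (0 [vehicle], 50, 100 mg/kg) and injected into the last left proleg with a Hamilton syringe. Mortality is scored every 12 h for 48 h. Survival is analysed by log rank and χ² test (1 degree of freedom), with three independent experiments.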

B. subtilis 168 [5] = assay: Bacterial morphology of B. subtilis 168; format: cell-based, Bacillus subtilis; settings: sublethal concentration; DMSO-treated cells < 5 μm
USA300 #2690 = assay: MIC, clinical isolate strain 9; format: cell-based; settings: Staphylococcus aureus, USA300, read-out: MIC strain 9
Summary of the method: as §1

S. aureus FtsZ [6] = biological target: T1, S. aureus FtsZ; assay: STD NMR study; format: binding
Summary of the method: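 Saturation transfer difference NMR with purified S. aureus FtsZ at 600 MHz and 298 K. For group epitope mapping, each proton's STD signal is integrated relative to the strongest STD signal, set to 100%.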

G. mellonella larvae = assay: Toxicity in G. mellonella larvae; format: in vivo, Galleria mellonella; settings: 50 and 100 mg/kg in 50% PEG in saline, injected, 48 h
Summary of the method: as §2

[7] = test system: E. coli strain ATCC 25922; assay: MIC, broth microdilution; format: cell-based; settings: Escherichia coli, ATCC25922, read-out: MIC E. coli
Summary of the method: as §1

S. aureus ATCC 29247 = assay: MIC, clinical isolate strain 1; format: cell-based; settings: Staphylococcus aureus, ATCC29247, read-out: MIC strain 1
Summary of the method: as §1

[8] = test system: S. aureus strain ATCC 29213; assay: MIC, broth microdilution; format: cell-based, Staphylococcus aureus; settings: S. aureus 29213; Table 1
Summary of the method: as §1

[9] = test system: green fluorescent protein-tagged FtsZ in B. subtilis 168; assay: Z-ring visualization of B. subtilis 168; format: cell-based, Bacillus subtilis
Summary of the method: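 B. subtilis 168 expressing functional GFP-tagged FtsZ is treated with compound or DMSO. Z-ring formation is imaged by fluorescence microscopy alongside matching phase-contrast images.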

S. aureus FtsZ [10] = biological target: T1, S. aureus FtsZ; assay: GTPase hydrolysis activity assay; format: biochemical; settings: read-out: inhibition of GTPase hydrolysis activity

## COc1cccc(OC)c1C(=O)N[C@@H]1C(=O)N2[C@@H]1SC(C)(C)[C@@H]2C(=O)O [methicillin, reference compound]
USA300 #757
  MIC: 64 µg/mL (≈ 168 µM)
USA300 #417
  MIC: > 64 µg/mL
USA300 #1799
  MIC: 64 µg/mL (≈ 168 µM)
S. aureus ATCC 43300
  MIC: > 64 µg/mL

## CCC(CC)c1cc(CCN2CCCN(Cc3ccc(C(F)(F)F)cc3)CC2)nc(-c2ccncc2)n1 [14av_amine16, 1-(2-(6-(Pentan-3-yl)-2-(pyridin-4-yl)pyrimidin-4-yl)ethyl)-4-(4-(trifluoromethyl)benzyl)-1,4-diazepane]
S. aureus FtsZ [1]
  inhibition of FtsZ polymerization: complete inhibition
B. subtilis 168 [2]
  MIC: 12 µM (≈ 6.14 µg/mL)
USA300 #757
  MIC: 6 µg/mL (≈ 11.7 µM)
[3]
  compound solubility: poor compound solubility
[4]; 50 mg/kg
  survival time of infected larvae: 36 h
[4]; 100 mg/kg, 48 h
  survival rate of infected larvae: 20%
B. subtilis 168 [5]
  average cell length: > 20 μm
USA300 #2690
  MIC: 6 µg/mL (≈ 11.7 µM)
S. aureus FtsZ [6]
  binding to FtsZ protein by STD NMR: binds to FtsZ protein
G. mellonella larvae
  toxicity to G. mellonella larvae (survival): did not kill the G. mellonella larvae
USA300 #417
  MIC: 6 µg/mL (≈ 11.7 µM)
[7]
  MIC: > 64 µg/mL
S. aureus ATCC 29247
  MIC: 4 µg/mL (≈ 7.82 µM)
[8]
  MIC S. aureus: 4 µg/mL (≈ 7.82 µM)
  MIC S. aureus, number in parentheses calculated in μM: 8 µM (≈ 4.09 µg/mL)
[9]
  Z-ring localization: obvious mislocalization of the Z-ring
USA300 #1799
  MIC: 6 µg/mL (≈ 11.7 µM)
S. aureus ATCC 43300
  MIC: 6 µg/mL (≈ 11.7 µM)
S. aureus FtsZ [10]
  inhibition at 50 µM: ~20%
  inhibition at 75 µM: ~25%
